Experimental data: ChEMBL document CHEMBL3259574, “Environmentally benign synthesis and antimicrobial study of novel chalcogenophosphates” (Bioorg Med Chem Lett, 2014)

Columns and labels:
[1] = test system: Bacillus subtilis; test: Antimicrobial activity against Bacillus subtilis MTCC121 assessed as zone diameter at 100 ug/ml after 24 hrs incubation by agar diffusion as say cup method; type: functional; settings: MTCC121, 24 h, read-out: DIZ
Outline: (§1)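 Agar cup diffusion on nutrient agar plates. Solidified plates were spread with 0.1% cell suspension (10^6 CFU/mL) of the test organism and held 15 min, then 6 mm wells were cut. Samples at 100 µg/mL in DMSO went into the wells, and plates were incubated 24 h at 30–35 °C. Inhibition zone diameter was measured in mm by digital vernier caliper. Triplicate parallel sets gave mean ± standard deviation, compared by ANOVA with Tukey test (P < 0.01).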

[2] = test system: Staphylococcus aureus; test: Antimicrobial activity against Staphylococcus aureus MTCC1430 assessed as zone diameter at 100 ug/ml after 24 hrs incubation by agar diffusion as say cup method; type: functional; settings: MTCC1430, 24 h, read-out: DIZ; outline: as §1
[3] = test system: Escherichia coli; test: Antimicrobial activity against Escherichia coli MTCC1610 assessed as zone diameter at 100 ug/ml after 24 hrs incubation by agar diffusion as say cup method; type: functional; settings: MTCC1610, 24 h, read-out: DIZ; outline: as §1
[4] = test system: Pseudomonas aeruginosa; test: Antimicrobial activity against Pseudomonas aeruginosa MTCC424 assessed as zone diameter at 100 ug/ml after 24 hrs incubation by agar diffusion as say cup method; type: functional; settings: MTCC424, 24 h, read-out: DIZ; outline: as §1
[5] = test system: Candida albicans; test: Antimicrobial activity against Candida albicans MTCC227 assessed as zone diameter at 100 ug/ml after 24 hrs incubation by agar diffusion as say cup method; type: functional; settings: MTCC227, 24 h, read-out: DIZ; outline: as §1
[6] = test system: Cicer arietinum; test: Toxicity in gram seed germination assessed as seedling fresh weight; type: organism-based; settings: in vivo
[7] = test system: Pisum sativum; test: Toxicity in pea seed germination assessed as seedling fresh weight; type: organism-based; settings: lathyrus oleraceus, in vivo
[8] = test system: Vigna mungo; test: Toxicity in mung seed germination assessed as seedling fresh weight; type: organism-based; settings: in vivo
[9] = test system: Cicer arietinum; test: Toxicity in gram seed germination assessed as seedling length; type: organism-based; settings: in vivo
[10] = test system: Pisum sativum; test: Toxicity in pea seed germination assessed as seedling length; type: organism-based; settings: lathyrus oleraceus, in vivo

| Compound | zone of inhibition at 100 µg/mL [1] | zone of inhibition at 100 µg/mL [2] | zone of inhibition at 100 µg/mL [3] | zone of inhibition at 100 µg/mL [4] | zone of inhibition at 100 µg/mL [5] | Activity [6] | Activity [7] | Activity [8] | Activity [9] | Activity [10] |
| --- | --- | --- | --- | --- | --- | --- | --- | --- | --- | --- |
| O=P(OCc1ccccc1)(OCc1ccccc1)Sc1ccccc1 | 19.8 mm | 25.1 mm | 22.9 mm | 25.4 mm | 28.1 mm | – | – | – | – | – |
| O=P(OCc1ccccc1)(OCc1ccccc1)[Se]c1ccccc1 | 23.4 mm | 20.3 mm | 27.3 mm | 24.3 mm | 25.9 mm | – | – | – | – | – |
| CCOP(=O)(OCC)[Se]c1ccccc1 | 31.6 mm | 30.2 mm | 24.3 mm | 32.1 mm | 34 mm | Non-toxic | Non-toxic | Non-toxic | Non-toxic | Non-toxic |
| CCOP(=O)(OCC)Sc1ccccc1 | 20.6 mm | 22.5 mm | 21 mm | 23.6 mm | 26.4 mm | Non-toxic | Non-toxic | Non-toxic | Non-toxic | Non-toxic |
| COP(=O)(OC)[Se]c1ccccc1 | 22.1 mm | 28.4 mm | 22.5 mm | 25.6 mm | 28.3 mm | – | – | – | – | – |
| O=C(N[C@H](CO)[C@H](O)c1ccc([N+](=O)[O-])cc1)C(Cl)Cl [CHLORAMPHENICOL] | 33.4 mm | 30.9 mm | 35 mm | 33.6 mm | – | – | – | – | – | – |
| CC(C)OP(=O)(OC(C)C)[Se]c1ccccc1 | 33.1 mm | 30.5 mm | 35.1 mm | 33.4 mm | 38.6 mm | Non-toxic | Non-toxic | Non-toxic | Non-toxic | Non-toxic |
